Only some compounds are listed: those with a hit (about 2.9% of all), similar ones and a draw of the others.
CHO parental Ca: counter-screen for OX1R antagonists: effect in parental CHO cells | parental CHO-K1, ATP-induced calcium, Fluo-8 fluorescence | AID 463079 | 330,000 tested, 0.63% active | inhibition, % at 5.6 µM;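 active = inhibition above that plate's mean sample inhibition plus 3 SD, cut at about 26% in these data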
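Assay system – parental CHO cells · Reagent – ATP stimulus · Detection – intracellular calcium via Fluo-8 no-wash fluorescent dye · Evaluation – percent inhibition of ATP-evoked calcium rise, normalized to controls · Controls – ATP wells versus no-ATP DMSO wells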
OX1R antag-1: OX1R (human) antagonism | O43613 | OX1R-expressing cells, FRET antagonist read-out | inhibition, % at 6.6 µM | 330,000 tested, 1.8% active | AID 485270; in the data active = inhibition mostly above about 38%, no sharp cut-off; inactive = mostly below about 40%
Target sequence (O43613 whole entry, looked up): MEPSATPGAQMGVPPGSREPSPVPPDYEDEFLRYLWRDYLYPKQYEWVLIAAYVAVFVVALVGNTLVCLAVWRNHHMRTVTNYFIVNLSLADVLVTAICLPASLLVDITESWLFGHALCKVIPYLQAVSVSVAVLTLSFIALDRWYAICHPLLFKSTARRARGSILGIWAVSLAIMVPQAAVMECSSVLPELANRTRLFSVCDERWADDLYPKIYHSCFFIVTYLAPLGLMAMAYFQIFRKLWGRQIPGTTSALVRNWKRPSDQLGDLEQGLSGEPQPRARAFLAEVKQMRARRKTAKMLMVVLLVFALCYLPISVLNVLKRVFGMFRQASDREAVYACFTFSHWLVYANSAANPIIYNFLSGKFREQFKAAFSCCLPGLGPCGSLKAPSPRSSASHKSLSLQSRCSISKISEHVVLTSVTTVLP
M1 PAM parental: counter-screen for M1 PAMs: effect in parental CHO-K1 cells | AID 602247 | 360,000 tested, 0.02% active | activation, % at 3 µM | ATP EC20, Fluo-8 calcium fluorescence; 0% at ATP EC20, 100% at ATP max;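 active = activation above the run cutoff, the mean activation of all test compounds plus 3 SD, cut at about 40% in these data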;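 also: peak over basal fluorescence ratio in a 140 s read after ATP addition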
M1 ag parental: counter-screen for M1 agonists: effect in parental CHO-K1 cells; Fluo-8 calcium fluorescence; scaled to maximal ATP response, vehicle zero; activation, % at 3 µM; 360,000 tested, 0.48% active; AID 602248; in the data active = activation above about 15%;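 also: untransfected CHO-K1 host cells lacking M1 receptor as counterscreen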
CHO-K1 Ca antag: counter-screen for M1 antagonists: effect in parental CHO-K1 cells | inhibition, % at 3 µM | 360,000 tested, 0.6% active | ATP-induced calcium, Fluo-8 fluorescence;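 active = inhibition above a per-plate cutoff, the plate's mean sample inhibition plus 3 SD, cut at about 24% in these data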
OX1R antag-2: antagonists of human orexin 1 receptor; O43613; CHO/OX1R cells, Fluo-8 calcium fluorescence, orexin A; inhibition, % at 5 µM; 330,000 tested, 0.43% active;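 active = inhibition above its plate's threshold, mean inhibition of all tested compounds on the plate plus 3 SD, cut at about 37% in these data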
Large screens that a line does not name were inactive.

O=C(N/N=C/c1cn(-c2cccs2)nc1-c1ccccc1)c1ccc(O)cc1	OX1R antag-1 65
CC1(C(=O)NCc2cccc3ccccc23)CCN1Cc1ccccc1OC(F)F (stereo not drawn)	none (no result: CHO parental Ca, OX1R antag-1, OX1R antag-2)
O=C(Nc1ccc([N+](=O)[O-])cc1)Nc1cnccn1	OX1R antag-1 67
Cn1cc(/C=C/c2cc[n+](C)cc2)c2cc(F)ccc21	OX1R antag-1 44
O=C(COC(=O)CCc1ccc(S(=O)(=O)N2CCOCC2)cc1)Nc1ccccc1OC(F)F	none
Cn1ccc(NC(=O)c2ccc([N+](=O)[O-])cc2)n1	OX1R antag-1 29.3
CC(C)N(Cc1nc(-c2ccc(Cl)cc2)no1)C(=O)C(c1ccccc1)c1ccccc1	none
COc1cccc(N2CCN(c3ncnc4c3[nH]c3ccc(F)cc34)CC2C)c1 (stereo not drawn)	CHO parental Ca 95.8, OX1R antag-1 86.0, CHO-K1 Ca antag 54.8, OX1R antag-2 98.6
Cc1ccc(S(=O)(=O)N2C[C@H]3C(=O)C[C@@H](c4ccccc4F)N(S(=O)(=O)c4ccc(C)cc4)[C@H]3C[C@H]2c2ccccc2)cc1	CHO-K1 Ca antag 31 (no result: CHO parental Ca, OX1R antag-1, OX1R antag-2)
Cc1ccc(S(=O)(=O)N2CCOCC2)cc1NC(=O)COC(=O)CNC(=O)c1ccccc1	none
CCCC1c2ccc(C)n2CCN1C(=O)Nc1ccc(F)cc1 (stereo not drawn)	none
CCNC(=S)N(Cc1ccc2c(c1)OCO2)C1CC(=O)N(c2ccc(OC)cc2)C1=O (stereo not drawn)	none
CC1(C)CC[C@]2(C(=O)O)CC[C@]3(C)C(=CC[C@@H]4[C@@]5(C)CC[C@H](O[C@@H]6O[C@H](C(=O)O)[C@@H](O)[C@H](O[C@@H]7OC[C@H](O)[C@H](O)[C@H]7O)[C@H]6O)C(C)(C)[C@@H]5CC[C@]43C)[C@@H]2C1	CHO parental Ca 100, CHO-K1 Ca antag 24, OX1R antag-2 111
CCOc1ccc(CCNC(=O)c2ccc(S(=O)(=O)N3CCCC3)cc2)cc1OCC	none
O=C(COC(=O)c1ccc(Cl)nc1)NCCc1ccc(F)cc1	none
NC(=O)Cc1ccc(C(=O)c2ccc(F)cc2)s1	none
CN(C)CCCN=c1cc(-c2ccccc2)oc2ccc(Cl)cc12	none (no result: CHO parental Ca, OX1R antag-1, OX1R antag-2)
Cc1ccc(OCC(=O)Nc2ccccc2F)cc1C	none
O=C(C1COc2ccccc2O1)N1CCN(c2ccc(C(F)(F)F)cn2)CC1 (stereo not drawn)	M1 ag parental 24.0
COC(=O)c1ccc(CNC(=O)c2cc(COc3cncc(Cl)c3)on2)cc1	none
COc1ccccc1CC(=O)Nc1ncc(C)s1	none
O=[N+]([O-])c1ccc(-c2nc3ccc([N+](=O)[O-])cc3[nH]2)cc1	none
NC(=O)c1ccc(C(=O)c2ccc([N+](=O)[O-])cc2)cc1	OX1R antag-1 70
COc1ccc(CCn2c(=N)c(C(=O)NCC3CCCO3)cc3c(=O)n4ccccc4nc32)cc1 (stereo not drawn)	OX1R antag-1 57.8
CCn1nnnc1SCC(=O)N1CCCCC1	none
CN1C(=O)c2ccc(C(=O)Nc3ccc4c(c3)OCO4)cc2C1=O	CHO-K1 Ca antag 37
O=C(NC(NC(=S)Nc1ccccc1)C(Cl)(Cl)Cl)c1cccc(Cl)c1 (stereo not drawn)	CHO-K1 Ca antag 31.9
O=C(O)c1ccc(CSC2CCCCC2)cc1	none
Cc1ccc(S(=O)(=O)N2CCc3ccccc3CC2)cc1	none (no result: CHO parental Ca, OX1R antag-1, OX1R antag-2)
Cc1nnc(N/N=C/c2ccc(-c3ccc(Br)cc3)o2)n1N	OX1R antag-1 39.6
COc1ccccc1C(=O)NCCn1ccc2ccccc21	OX1R antag-1 70
Cc1nc(N2CCN(C(=O)c3ccco3)CC2)c2oc3ccccc3c2n1	none
COc1cccc(-c2cc(C(=O)N3CCc4ccccc4C3)[nH]n2)c1	none
COc1ccccc1N(CC(=O)NCCSCc1ccc(C)cc1)S(=O)(=O)c1ccccc1	OX1R antag-1 60
C=CCN1C(=O)C2(NNc3ccccc3O2)c2ccccc21 (stereo not drawn)	CHO parental Ca 32.2
c1ccc(-c2nc(NC3CCCC3)c3ccccc3n2)cc1	OX1R antag-1 49
CC(C)OC(=O)CSc1nnc2c(n1)[nH]c1ccc(F)cc12	none
CC1(CC(=O)N/N=C/c2cc([N+](=O)[O-])c(O)cc2O)OCCO1	OX1R antag-1 52
COc1ccnc(Oc2ccccc2)c1C(N)=O	CHO-K1 Ca antag 26.7
Cc1ccc(S(=O)(=O)N2CCNC(=O)CC2)cc1	M1 ag parental 22.9
CCc1ccc(CNC(=O)c2ccc(OC3CCN(C(=O)COC)CC3)cc2)nc1	none (no result: CHO parental Ca, OX1R antag-1, OX1R antag-2)

Source: PubChem BioAssay (The Scripps Research Institute Molecular Screening Center)
